Source: ChEMBL document CHEMBL1165965, “Synthesis and structure-activity relationships of 1,2,3,4-tetrahydropyrido[2,3-b]pyrazines as potent and selective inhibitors of the anaplastic lymphoma kinase” (Bioorg Med Chem, 2010)

Experiments:
[1] = biological target: T1, TGF-beta receptor type-1 (Homo sapiens) (UniProt P36897); assay: Inhibition of TGFBR1 at 1 uM
T1 sequence (whole entry): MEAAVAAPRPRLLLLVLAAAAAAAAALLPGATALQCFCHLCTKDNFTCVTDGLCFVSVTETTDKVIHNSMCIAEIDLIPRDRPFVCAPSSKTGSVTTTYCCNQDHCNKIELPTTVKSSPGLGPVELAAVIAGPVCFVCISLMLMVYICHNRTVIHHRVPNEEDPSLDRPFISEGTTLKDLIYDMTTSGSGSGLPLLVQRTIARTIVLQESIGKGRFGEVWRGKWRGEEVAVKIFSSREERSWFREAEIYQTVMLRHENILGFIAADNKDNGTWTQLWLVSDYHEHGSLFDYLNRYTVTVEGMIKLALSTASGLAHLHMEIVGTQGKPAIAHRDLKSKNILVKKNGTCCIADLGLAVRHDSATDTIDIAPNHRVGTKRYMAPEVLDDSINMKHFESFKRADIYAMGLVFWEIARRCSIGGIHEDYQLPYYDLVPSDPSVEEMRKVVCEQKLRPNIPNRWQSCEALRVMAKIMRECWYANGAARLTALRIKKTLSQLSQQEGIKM

[2] = biological target: ALK tyrosine kinase receptor (Homo sapiens, UniProt Q9UM73); assay: Inhibition of ALK phosphorylation in human Karpas-299 cells by immunoblotting and ELISA; type: cell-based
Method in brief: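 Karpas-299 cells were treated with compound, then lysed in Tris pH 7.5 / 1% Triton X-100 buffer containing phosphatase and protease inhibitors, briefly sonicated and cleared. For immunoblots, SDS–PAGE was probed with phospho-NPM-ALK(Y664) or total ALK antibodies and bands were quantified by ECL. For ELISA, lysates were captured overnight at 4 °C on anti-ALK, detected with anti-phospho-ALK(Y664) plus AP secondary, and read by 4-MeUP fluorescence.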

[3] = test system: T2, Receptor-type tyrosine-protein kinase FLT3 (Homo sapiens), P36888 [D835H]; assay: Inhibition of FLT3 D835H mutant at 1 uM
T2 sequence (whole entry): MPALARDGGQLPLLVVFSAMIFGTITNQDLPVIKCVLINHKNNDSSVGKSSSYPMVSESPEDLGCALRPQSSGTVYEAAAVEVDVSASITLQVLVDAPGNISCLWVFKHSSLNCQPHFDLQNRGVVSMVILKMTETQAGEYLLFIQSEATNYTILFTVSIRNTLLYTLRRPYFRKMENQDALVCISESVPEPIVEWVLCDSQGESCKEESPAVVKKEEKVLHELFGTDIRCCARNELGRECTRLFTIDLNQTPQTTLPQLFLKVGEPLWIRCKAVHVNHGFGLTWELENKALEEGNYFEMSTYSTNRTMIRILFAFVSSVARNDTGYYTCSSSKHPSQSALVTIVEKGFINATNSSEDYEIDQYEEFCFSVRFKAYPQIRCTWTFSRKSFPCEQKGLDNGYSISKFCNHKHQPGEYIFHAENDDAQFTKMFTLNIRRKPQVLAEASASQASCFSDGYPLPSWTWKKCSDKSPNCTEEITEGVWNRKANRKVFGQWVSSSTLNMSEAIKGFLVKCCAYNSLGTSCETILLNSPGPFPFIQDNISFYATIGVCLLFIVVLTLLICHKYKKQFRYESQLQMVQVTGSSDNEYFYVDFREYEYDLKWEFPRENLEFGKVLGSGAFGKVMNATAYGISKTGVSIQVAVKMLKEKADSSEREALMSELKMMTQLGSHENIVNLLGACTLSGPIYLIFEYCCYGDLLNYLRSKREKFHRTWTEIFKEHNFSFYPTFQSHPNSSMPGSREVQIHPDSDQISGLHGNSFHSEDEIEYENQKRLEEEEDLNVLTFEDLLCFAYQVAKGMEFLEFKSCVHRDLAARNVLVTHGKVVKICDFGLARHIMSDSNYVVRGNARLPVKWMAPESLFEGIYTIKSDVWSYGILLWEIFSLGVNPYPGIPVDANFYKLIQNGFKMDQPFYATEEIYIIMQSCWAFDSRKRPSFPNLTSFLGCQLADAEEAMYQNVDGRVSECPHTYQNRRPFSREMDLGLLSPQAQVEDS
Method in brief: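 Single-concentration screen on the Ambit KINOMEscan platform, run against a panel of 250–400 kinases. Per-kinase inhibition was also summarized as S(90), the fraction of kinases inhibited by more than 90%.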

ALK tyrosine kinase receptor, sequence (Q9UM73 whole entry): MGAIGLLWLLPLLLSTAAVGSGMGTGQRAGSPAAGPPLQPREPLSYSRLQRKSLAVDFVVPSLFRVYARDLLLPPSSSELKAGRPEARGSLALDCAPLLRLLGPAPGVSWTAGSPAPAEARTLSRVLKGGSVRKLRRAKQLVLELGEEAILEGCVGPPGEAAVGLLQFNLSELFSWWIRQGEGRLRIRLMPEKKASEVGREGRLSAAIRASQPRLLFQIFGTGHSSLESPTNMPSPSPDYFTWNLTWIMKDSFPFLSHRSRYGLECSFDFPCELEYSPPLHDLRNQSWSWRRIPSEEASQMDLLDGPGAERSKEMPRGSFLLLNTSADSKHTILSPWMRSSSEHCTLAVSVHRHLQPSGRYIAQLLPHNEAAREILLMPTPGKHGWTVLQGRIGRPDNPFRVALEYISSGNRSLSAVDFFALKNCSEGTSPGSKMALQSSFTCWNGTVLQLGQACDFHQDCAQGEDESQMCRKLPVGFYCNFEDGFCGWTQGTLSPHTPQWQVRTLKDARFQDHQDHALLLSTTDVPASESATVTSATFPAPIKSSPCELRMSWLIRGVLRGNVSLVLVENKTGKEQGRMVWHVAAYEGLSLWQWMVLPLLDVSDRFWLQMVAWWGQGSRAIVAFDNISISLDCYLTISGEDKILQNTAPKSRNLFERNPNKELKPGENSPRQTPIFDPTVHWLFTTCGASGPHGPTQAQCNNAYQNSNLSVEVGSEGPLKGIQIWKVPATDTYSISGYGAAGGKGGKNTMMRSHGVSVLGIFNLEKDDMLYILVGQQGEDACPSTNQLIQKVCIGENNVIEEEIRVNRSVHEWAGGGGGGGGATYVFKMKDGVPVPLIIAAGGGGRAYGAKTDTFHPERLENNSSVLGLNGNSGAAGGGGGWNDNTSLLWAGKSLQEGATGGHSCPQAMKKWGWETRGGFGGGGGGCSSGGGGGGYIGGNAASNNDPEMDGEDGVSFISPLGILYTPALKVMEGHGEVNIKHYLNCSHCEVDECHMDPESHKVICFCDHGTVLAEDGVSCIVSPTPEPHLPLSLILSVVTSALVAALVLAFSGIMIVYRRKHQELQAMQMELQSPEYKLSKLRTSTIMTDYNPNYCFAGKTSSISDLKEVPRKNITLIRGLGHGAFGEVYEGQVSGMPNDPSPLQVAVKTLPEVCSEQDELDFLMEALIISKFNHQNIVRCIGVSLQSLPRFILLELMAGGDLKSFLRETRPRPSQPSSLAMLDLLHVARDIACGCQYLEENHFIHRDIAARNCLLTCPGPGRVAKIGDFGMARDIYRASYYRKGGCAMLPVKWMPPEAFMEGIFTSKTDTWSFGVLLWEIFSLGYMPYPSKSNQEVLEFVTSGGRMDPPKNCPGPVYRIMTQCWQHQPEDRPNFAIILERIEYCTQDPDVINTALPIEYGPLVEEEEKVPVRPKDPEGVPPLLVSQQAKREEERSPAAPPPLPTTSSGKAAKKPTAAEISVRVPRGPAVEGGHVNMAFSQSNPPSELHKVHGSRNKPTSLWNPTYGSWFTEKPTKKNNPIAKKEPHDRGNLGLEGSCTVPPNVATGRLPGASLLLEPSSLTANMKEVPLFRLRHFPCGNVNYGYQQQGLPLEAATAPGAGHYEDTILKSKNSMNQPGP

SMILES	inhibition [1]	IC50 [2]	inhibition [3]
CN1CCN(c2ccc(-c3cnc4c(c3)N(Cc3cc(F)ccc3F)CCN4)cn2)CC1	< 50%	200 nM	72.5%
O=C(c1ccc(-c2cnc3c(c2)N(Cc2cc(Cl)ccc2C(F)(F)F)CCN3)cc1)N1CCC(N2CCCC2)CC1	< 50%	250 nM	90.1%
O=C(c1ccc(-c2cnc3c(c2)N(Cc2cc(Cl)ccc2C(F)(F)F)CCN3)cc1)N1CCCCC1	< 50%	–	< 50%
CN1CCN(c2ccc(-c3cnc4c(c3)N(Cc3c(F)ccc(F)c3Cl)CCN4)cn2)CC1	< 50%	–	73%
COC1CCN(C(=O)c2ccc(-c3cnc4c(c3)N(Cc3cc(Cl)ccc3C(F)(F)F)CCN4)cc2)CC1	< 50%	450 nM	77.2%
O=C(O)c1ccc(-c2cnc3c(c2)N(Cc2cc(Cl)ccc2C(F)(F)F)CCN3)cc1	< 50%	–	< 50%
CC(=O)N1CCN(c2cc(-c3cnc4c(c3)N(Cc3cc(Cl)ccc3C(F)(F)F)CCN4)ccn2)CC1	< 50%	250 nM	81%
FC(F)(F)c1ccc(Cl)cc1CN1CCNc2ncc(-c3ccnc(N4CCNCC4)c3)cc21	< 50%	150 nM	93%
CN1CCN(c2ccc(-c3cnc4c(c3)N(Cc3cc(Cl)ccc3C(F)(F)F)CCN4)cn2)CC1	< 50%	–	82%
CN1CCN(c2ccc(-c3cnc4c(c3)N(Cc3cc(Cl)ccc3Cl)CCN4)cn2)CC1	< 50%	–	80%
